# Source: ChEMBL document CHEMBL4152204, “Discovery of N-hydroxy-3-alkoxybenzamides as direct acid sphingomyelinase inhibitors using a ligand-based pharmacophore model” (Eur J Med Chem, 2018)
# Calls of active or inactive are those of the source. The rule behind the calls is not given here.
# Target: T1, Sphingomyelin phosphodiesterase 2 (Homo sapiens) (UniProt O60906)
# T1 sequence (whole entry): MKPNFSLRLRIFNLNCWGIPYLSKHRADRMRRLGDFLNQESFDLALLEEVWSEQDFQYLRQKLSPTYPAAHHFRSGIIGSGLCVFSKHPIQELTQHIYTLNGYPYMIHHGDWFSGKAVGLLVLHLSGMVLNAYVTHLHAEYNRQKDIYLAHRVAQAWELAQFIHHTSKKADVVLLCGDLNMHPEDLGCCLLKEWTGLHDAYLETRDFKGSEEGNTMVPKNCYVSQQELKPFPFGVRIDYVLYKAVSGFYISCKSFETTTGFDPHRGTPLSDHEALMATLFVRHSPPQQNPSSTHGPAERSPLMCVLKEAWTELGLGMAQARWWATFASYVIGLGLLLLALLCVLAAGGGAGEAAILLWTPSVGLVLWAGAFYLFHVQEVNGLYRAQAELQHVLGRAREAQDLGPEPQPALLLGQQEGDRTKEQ
# Test: Inhibition of neutral sphingomyelinase (unknown origin) assessed as reduction in NBD-ceramide release at 100 uM by TLC based fluorescence assay
row,SMILES,inhibition
1,CCCCCCCCCCOc1cccc(C(=O)NO)c1,inactive

# Target: T2, Sphingomyelin phosphodiesterase (Homo sapiens, UniProt P17405)
# T2 sequence (P17405 whole entry): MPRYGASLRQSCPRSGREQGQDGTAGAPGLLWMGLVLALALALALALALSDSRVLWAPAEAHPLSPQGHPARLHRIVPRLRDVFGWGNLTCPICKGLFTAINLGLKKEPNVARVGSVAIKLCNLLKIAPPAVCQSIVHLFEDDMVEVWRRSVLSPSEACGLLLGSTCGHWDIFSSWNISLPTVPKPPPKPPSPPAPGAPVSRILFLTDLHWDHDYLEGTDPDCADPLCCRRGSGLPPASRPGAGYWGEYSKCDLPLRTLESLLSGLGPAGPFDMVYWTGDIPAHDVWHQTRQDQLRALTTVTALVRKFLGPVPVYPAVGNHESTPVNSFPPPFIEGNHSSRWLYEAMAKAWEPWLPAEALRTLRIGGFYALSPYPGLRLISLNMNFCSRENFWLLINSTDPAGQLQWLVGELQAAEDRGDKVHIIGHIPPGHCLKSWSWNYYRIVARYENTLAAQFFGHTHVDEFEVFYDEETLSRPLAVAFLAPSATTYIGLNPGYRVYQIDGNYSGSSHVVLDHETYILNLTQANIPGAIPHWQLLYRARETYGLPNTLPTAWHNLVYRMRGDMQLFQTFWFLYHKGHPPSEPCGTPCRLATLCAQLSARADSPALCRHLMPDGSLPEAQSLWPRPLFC
# Test: Inhibition of acid sphingomyelinase in human HuH7 cell lysate using NBD-sphingomyelin as substrate after 30 mins by TLC based fluorescence assay
row,SMILES,IC50 [µM]
1,CCCCCCCCOc1cc(C(=O)NO)ccc1OC,16.1
2,CCCCCCCCCCCCOc1cc(C(=O)NO)ccc1OC,18.6
3,CCCCc1oc2ccccc2c1C(=O)c1cc(I)c(OCCN(CC)CC)cc1I,39.8
4,COc1c(O)cc2oc3cc(O)c(CC=C(C)C)c(O)c3c(=O)c2c1C/C=C(\C)CCC=C(C)C [COWANIN],19.2
5,CCCCCCCCCCCCS(=O)(=O)O[C@H]1OC(O)[C@H](OP(=O)(O)O)[C@@H](O)[C@@H]1OP(=O)(O)O (stereo partly drawn),0.44
6,N#Cc1ccc(COc2cccc(C(=O)NO)c2)cc1,52.9
7,COc1c(O)cc2oc3cc(O)c(CC=C(C)C)c(O)c3c(=O)c2c1CC=C(C)C [MANGOSTIN],24.7
8,CCCCCCCCCCOc1cc(C(=O)NCCO)ccc1OC,71
9,COc1cc(/C=C2/SC(=S)N(Nc3ncc(C(F)(F)F)cc3Cl)C2=O)cc(OC)c1OC,28.2
10,COc1ccc(/C=N/NC(=O)c2[nH]c3ccc(Cl)cc3c2-c2ccccc2)c(C(=O)O)c1OC,14.1
11,CCCCCCCCOc1cccc(C(=O)NO)c1,17.4
12,CCCCCCCC1Cc2cc(O)c(C(=O)O)c(O)c2C(C)O1 (stereo not drawn),68.7
13,COc1ccc(COc2cccc(C(=O)NO)c2)cc1,42.7
14,CCCCCCCCCCOc1cc(C(=O)NO)ccc1O,17.4
15,CCCCCCCCOC(=O)c1c(CSC(=N)N)n(C)c2cc(Br)c(OC(C)=O)cc12,31.6
16,COc1ccc(C(=O)NO)cc1OCc1ccccc1,10.5
17,O=C(NO)c1cccc(OCc2ccc(Br)cc2)c1,19.4
18,COc1ccc(C(=O)NO)cc1OCc1ccc(Br)cc1,7.78

row,SMILES,IC50 [µM]
1,CCN(CC)C(=O)/C=C/Cc1c(O)c(OC)cc2oc3cc(OC)cc(O)c3c(=O)c12,4.89 to 5.07
2,CCCCCCCCCCOc1cccc(C(=O)NO)c1,1.42
3,CCCCCCCCCC(OP(=O)(O)O)OP(=O)(O)O,0.3
4,CC(C)N1C(=N)/C(=C\c2nc(=O)c3ccccc3[nH]2)c2ccccc21,31.6
5,O=C(NO)c1cccc(OCc2ccccc2)c1,60.4
6,CC1=C(C(=O)Nc2ccccc2)C(c2ccc(Cl)cc2)n2c(s/c(=C/c3cccc(OCC(=O)O)c3)c2=O)=N1 (stereo not drawn),25.1
7,O=P(O)(O)O[C@H]1[C@H](O)[C@@H](OP(=O)(O)O)[C@H](O)[C@@H](OP(=O)(O)O)[C@H]1O,26.7
8,CCCCCCCCCCOc1cc(C(=O)NCC(C)O)ccc1OC (stereo not drawn),85.2
9,O=C(c1cc(-c2ccccc2)n(-c2ccc(Cl)cc2Cl)n1)N1CCOCC1,28.2
10,CCOc1ccc2oc(-c3cc(Br)cc4c3OCOC4)c(N)c(=O)c2c1,3.5
11,O=c1cc(-c2ccc3c(c2)OCCCO3)oc2c1ccc1ccccc12,24.3
12,CCCCCCCC(OP(=O)(O)O)OP(=O)(O)O,0.35
13,Cc1cc2[nH]c(=O)c(=O)[nH]c2cc1S(=O)(=O)N1CCN(c2cccc(Cl)c2)CC1,20
14,CCCCCCCCS(=O)(=O)OC[C@H]1OC(O)[C@H](OP(=O)(O)O)[C@@H](O)[C@@H]1OP(=O)(O)O (stereo partly drawn),2.34
15,Cc1c(C(=O)Nc2cccc(C(F)(F)F)c2)oc2ccc(S(=O)(=O)N3CCOCC3)cc12,22.4
16,CCNC(=O)/C=C/Cc1c(O)c(OC)cc2oc3cc(OC)cc(O)c3c(=O)c12,4.89 to 5.07
17,Cc1cc2[nH]c(=O)c(=O)[nH]c2cc1S(=O)(=O)N1CCN(c2cccc(C(F)(F)F)c2)CC1,20

# Target: T3, Sphingomyelin phosphodiesterase (Bos taurus, UniProt Q0VD19)
# T3 sequence (Q0VD19 whole entry): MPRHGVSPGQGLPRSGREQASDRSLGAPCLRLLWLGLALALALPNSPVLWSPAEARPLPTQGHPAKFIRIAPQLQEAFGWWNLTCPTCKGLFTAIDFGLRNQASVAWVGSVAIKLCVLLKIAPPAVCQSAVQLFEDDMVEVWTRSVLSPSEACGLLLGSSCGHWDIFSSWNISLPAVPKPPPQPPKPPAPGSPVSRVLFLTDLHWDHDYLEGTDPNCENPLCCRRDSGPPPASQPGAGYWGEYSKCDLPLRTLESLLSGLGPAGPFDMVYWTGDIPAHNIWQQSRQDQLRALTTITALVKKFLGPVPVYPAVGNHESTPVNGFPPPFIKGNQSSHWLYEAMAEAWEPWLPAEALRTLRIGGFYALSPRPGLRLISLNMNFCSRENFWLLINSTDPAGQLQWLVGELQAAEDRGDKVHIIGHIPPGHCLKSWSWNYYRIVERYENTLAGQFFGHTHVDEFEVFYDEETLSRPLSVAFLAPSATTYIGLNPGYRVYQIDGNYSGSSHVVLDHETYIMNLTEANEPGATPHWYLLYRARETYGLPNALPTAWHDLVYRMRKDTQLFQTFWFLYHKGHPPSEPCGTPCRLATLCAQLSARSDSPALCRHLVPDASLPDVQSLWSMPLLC
# Test: Inhibition of bovine brain-derived acidic sphingomyelinase
row,SMILES,IC50 [µM]
1,COc1c(O)cc2oc3cc(O)c(CC=C(C)C)c(O)c3c(=O)c2c1CC=C(C)C [MANGOSTIN],14.1

# Test system: NIH3T3
# Test: Cytoprotective activity against UV-induced apoptosis in mouse NIH/3T3 cells assessed as necrotic cells preincubated for 20 hrs followed by UV irradiation for 5 mins and measured after 24 hrs by flow cytometric analysis
# Type: functional, cell-based
# How it was run: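 NIH3T3 cells grown in DMEM plus 10% FBS at 37 °C and 5% CO₂, seeded in 6-well plates and left overnight. Inhibitor (0–60 µM, DMSO solvent) added for 20 h. Medium replaced, then UV at peak 315 nm, 0.29 mW/cm² for 5 min. Cells kept with inhibitor 24 h more before flow cytometry by quadrant regions. Untreated, unirradiated cells served as control. Three independent experiments.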
row,SMILES,Activity
1,CN(C)CCC=C1c2ccccc2CCc2ccccc21,Dose-dependent effect
